*1 amine or outer side, *2 acyl side, *3 side chain or, on linkers, in order; H or OH if unused. Where a SMILES comes first, the peptide text is derived from it. Side-chain parts run from the residue outwards. [ ]: non-standard residue; d: D form. The star is where a group is joined. X2 = CC[C@H](C)[C@H](NC[C@H](CCCCN)N*)C(=O)N[C@@H](CCCN=C(N)N)C(=O)N1CCC[C@H]1C(=O)N[C@@H](CCCCN)C(N)=O; N(2-aminoethyl)Phe = O=C([C@H](Cc1ccccc1)N(CCN[*:3])[*:1])[*:2]; X4 = CC(C)C[C@@H](CN([C@@H](CCCN=C(N)N)C(=O)[*:2])[*:1])N[*:3]; X5 = NCCCC[C@@H](CN([C@@H](CCCN=C(N)N)C(=O)[*:2])[*:1])N[*:3]; X1 = CC(C)C[C@@H](C(=O)[*:2])N(C[C@H](Cc1ccccc1)N[*:3])[*:1]
Legend:
[1] = Selectivity as ratio of IC50 for delta and mu opioid receptors; details: Cavia porcellus
Cavia porcellus [2] = organism: Cavia porcellus; assay: Binding affinity against smooth muscle tissue of Guinea pig ileum; type: functional
Method in brief: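 Longitudinal muscle–myenteric plexus strips from male Hartley guinea pigs (250–500 g) in oxygenated Krebs buffer at 37 °C under 1 g tension. Transmural stimulation at 0.1 Hz, 0.4 ms, supramaximal voltage, with no peptidase inhibitors. Cumulative agonist doses every 3 min; % inhibition of contraction height measured. IC50 from a Hill-equation fit of mean data from 2–4 tissues.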

Mu-type opioid receptor = Mu-type opioid receptor (Cavia porcellus, UniProt P97266); assay: Binding affinity against Opioid receptor mu 1 from Guinea pig brain homogenate using [3H]DAMGO; type: tissue-based
Cavia porcellus [3] = organism: Cavia porcellus; assay: Selectivity as ratio of IC50 for mu and kappa opioid receptors
[4] = molecular target: Kappa-type opioid receptor (Cavia porcellus, UniProt P41144); assay: Binding affinity against Opioid receptor kappa 1 of Guinea pig brain homogenate using [3H]U-69593; type: tissue-based
[5] = molecular target: Kappa-type opioid receptor (Cavia porcellus) (UniProt P41144); assay: Ratio of IC50 for central and peripheral kappa opioid receptor binding in guinea pig
Sequence of Kappa-type opioid receptor (Cavia porcellus) (P41144 whole entry): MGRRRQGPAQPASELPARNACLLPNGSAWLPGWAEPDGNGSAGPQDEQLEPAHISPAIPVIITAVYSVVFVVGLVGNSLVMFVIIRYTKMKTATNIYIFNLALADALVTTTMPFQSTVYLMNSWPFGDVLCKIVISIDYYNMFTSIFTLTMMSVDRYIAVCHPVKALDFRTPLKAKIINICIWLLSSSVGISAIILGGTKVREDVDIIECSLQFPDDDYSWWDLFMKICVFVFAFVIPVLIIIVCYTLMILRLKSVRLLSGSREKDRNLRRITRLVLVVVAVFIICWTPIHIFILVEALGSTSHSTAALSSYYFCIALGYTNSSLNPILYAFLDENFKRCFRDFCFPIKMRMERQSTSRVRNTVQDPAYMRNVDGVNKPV

Sequence of Kappa-type opioid receptor (P41144 whole entry): as above
Sequence of Mu-type opioid receptor (P97266 whole entry): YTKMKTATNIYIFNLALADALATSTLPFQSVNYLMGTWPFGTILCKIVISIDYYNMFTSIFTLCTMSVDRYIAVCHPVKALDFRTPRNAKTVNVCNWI

SMILES	Selectivity [1]	IC50 (Cavia porcellus [2]) [nM]	IC50 (Mu-type opioid receptor) [nM]	Selectivity (Cavia porcellus [3])	IC50 [4] [nM]	Ratio [5]
CC[C@H](C)[C@H](NC(=O)[C@H](CCCN=C(N)N)NC(=O)[C@H](CCCN=C(N)N)NC(=O)[C@H](CC(C)C)NC(=O)[C@H](Cc1ccccc1)NC(=O)CNC(=O)CNC[C@@H](N)Cc1ccc(O)cc1)C(=O)N[C@@H](CCCN=C(N)N)C(=O)N1CCC[C@H]1C(=O)N[C@@H](CCCCN)C(N)=O	25	308	96	12	8	38.5
CC[C@H](C)[C@H](NC(=O)[C@H](CCCN=C(N)N)NC(=O)[C@H](CCCN=C(N)N)NC(=O)[C@H](CC(C)C)NC(=O)[C@H](Cc1ccccc1)NC(=O)CNC(=O)CNC(=O)[C@@H](N)Cc1ccc(O)cc1)C(=O)N[C@@H](CCCCN)CN1CCC[C@H]1C(=O)N[C@@H](CCCCN)C(N)=O	–	2.1	5.2	–	0.24	–
CC[C@H](C)[C@@H](CN[C@@H](CCCN=C(N)N)C(=O)N1CCC[C@H]1C(=O)N[C@@H](CCCCN)C(N)=O)NC(=O)[C@H](CCCN=C(N)N)NC(=O)[C@H](CCCN=C(N)N)NC(=O)[C@H](CC(C)C)NC(=O)[C@H](Cc1ccccc1)NC(=O)CNC(=O)CNC(=O)[C@@H](N)Cc1ccc(O)cc1	–	3.7	4	–	0.36	–
CC[C@H](C)[C@H](NC(=O)[C@H](CCCN=C(N)N)NC[C@H](CCCCN)NC(=O)[C@H](CC(C)C)NC(=O)[C@H](Cc1ccccc1)NC(=O)CNC(=O)CNC(=O)[C@@H](N)Cc1ccc(O)cc1)C(=O)N[C@@H](CCCN=C(N)N)C(=O)N1CCC[C@H]1C(=O)N[C@@H](CCCCN)C(N)=O	–	70.6	9	–	0.9	–
CC[C@H](C)[C@H](NC[C@H](CCCCN)NC(=O)[C@H](CCCN=C(N)N)NC(=O)[C@H](CC(C)C)NC(=O)[C@H](Cc1ccccc1)NC(=O)CNC(=O)CNC(=O)[C@@H](N)Cc1ccc(O)cc1)C(=O)N[C@@H](CCCN=C(N)N)C(=O)N1CCC[C@H]1C(=O)N[C@@H](CCCCN)C(N)=O (H-YGGFLR-X2)	–	2.8	9.2	–	0.16	–
CC[C@H](C)[C@H](NC(=O)[C@H](CCCN=C(N)N)NC(=O)[C@H](CCCN=C(N)N)NC(=O)[C@H](CC(C)C)NC(=O)[C@H](Cc1ccccc1)NCCNC(=O)CNC(=O)[C@@H](N)Cc1ccc(O)cc1)C(=O)N[C@@H](CCCN=C(N)N)C(=O)N1CCC[C@H]1C(=O)N[C@@H](CCCCN)C(N)=O (H-[N(2-aminoethyl)Phe]([Gly-Tyr])LRRIRPK-NH2)	–	20.5	1040	–	17	–
CC[C@H](C)[C@H](NC(=O)[C@H](CCCN=C(N)N)NC(=O)[C@H](CCCN=C(N)N)NC(=O)[C@H](CC(C)C)NC[C@H](Cc1ccccc1)NC(=O)CNC(=O)CNC(=O)[C@@H](N)Cc1ccc(O)cc1)C(=O)N[C@@H](CCCN=C(N)N)C(=O)N1CCC[C@H]1C(=O)N[C@@H](CCCCN)C(N)=O (H-[X1]([Gly-Gly-Tyr])RRIRPK-NH2)	–	16.6	12	–	0.55	–
CC[C@H](C)[C@H](NC(=O)[C@H](CCCN=C(N)N)NC(=O)[C@H](CCCN=C(N)N)NC[C@H](CC(C)C)NC(=O)[C@H](Cc1ccccc1)NC(=O)CNC(=O)CNC(=O)[C@@H](N)Cc1ccc(O)cc1)C(=O)N[C@@H](CCCN=C(N)N)C(=O)N1CCC[C@H]1C(=O)N[C@@H](CCCCN)C(N)=O (H-[X4]([Phe-Gly-Gly-Tyr])RIRPK-NH2)	52	21	0.64	1	0.61	30.4
CC[C@H](C)[C@H](NC(=O)[C@H](CCCN=C(N)N)NC(=O)[C@H](CCCN=C(N)N)NC[C@H](CCCCN)NC(=O)[C@H](Cc1ccccc1)NC(=O)CNC(=O)CNC(=O)[C@@H](N)Cc1ccc(O)cc1)C(=O)N[C@@H](CCCN=C(N)N)C(=O)N1CCC[C@H]1C(=O)N[C@@H](CCCCN)C(N)=O (H-[X5]([Phe-Gly-Gly-Tyr])RIRPK-NH2)	59	–	–	–	–	78.4
